Results published in publication PMC4485437 (Biochemistry, 2015).

Key:
[1] = molecular target: T1, VcMTAN (WT) (Vibrio cholerae serotype O1, UniProt Q9KPI8); experiment: Luminescence-based steady-state kinetic assay; assay type: biochemical; conditions: substrate MTA
[2] = molecular target: T2, VcMTANA113P (Vibrio cholerae serotype O1, UniProt Q9KPI8, A113P); experiment: Luminescence-based steady-state kinetic assay; assay type: biochemical; conditions: substrate MTA
[3] = molecular target: T3, VcMTANV153I (Vibrio cholerae serotype O1, UniProt Q9KPI8, V153I); experiment: Luminescence-based steady-state kinetic assay; assay type: biochemical; conditions: substrate MTA
[4] = molecular target: T4, VcMTANA113P/V153I (VcMTANDOUBLE) (Vibrio cholerae serotype O1, UniProt Q9KPI8, A113P/V153I); experiment: Luminescence-based steady-state kinetic assay; assay type: biochemical; conditions: substrate MTA
[5] = molecular target: T5, VcMTANA113P/V153I/R158G (Vc[…]) (Vibrio cholerae serotype O1, UniProt Q9KPI8, A113P/R158G/V153I); experiment: Luminescence-based steady-state kinetic assay; assay type: biochemical; conditions: substrate MTA
[6] = molecular target: T6, EcMTAN (Escherichia coli, UniProt P0AF12); experiment: Luminescence-based steady-state kinetic assay; assay type: biochemical; conditions: substrate MTA
In short: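 His6-tagged enzyme was expressed in E. coli BL21(DE3) (1 mM IPTG, 37°C, 10 h) and purified on Ni-NTA. Product adenine was converted to ATP by excess yeast APRTase (20 microunits/well) and C. symbiosum PPDK (320 microunits/well), then read by luciferase luminescence at 570 nm. Enzyme 5–25 pM; reactions started with 0.02–1 μM MTA.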

[7] = system: E. coli DHFR (EcDHFR) Asp27Glu; conditions: Asp27Glu vs native EcDHFR; cited from earlier work
[8] = molecular target: T1, VcMTAN (WT); experiment: Isothermal titration calorimetry; assay type: binding; conditions: 25°C; for ΔG: calculated from Ki*; for TΔS: from Gibbs free energy equation
In short: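 Enzyme expressed in E. coli BL21(DE3) and Ni-NTA purified, then stripped of bound adenine by dialysis against phosphate buffer with activated charcoal. Sample cell held 60–120 μM dimer; test compound in dialysate was injected, degassed solutions, 25°C. Fit to a two-independent-site model gave ΔH per catalytic site. ΔG = RT ln Ki*, with Ki* from 0.8 mM MTA plus xanthine oxidase at 305 nm. −TΔS came from the Gibbs equation.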

[9] = molecular target: T2, VcMTANA113P; experiment: Isothermal titration calorimetry; assay type: binding; conditions: for ΔH / ΔG / TΔS: 25°C; for ΔG: calculated from Ki*; for TΔS: from Gibbs free energy equation
[10] = molecular target: T3, VcMTANV153I; experiment: Isothermal titration calorimetry; assay type: binding
[11] = molecular target: T4, VcMTANA113P/V153I (VcMTANDOUBLE); experiment: Isothermal titration calorimetry; assay type: binding
[12] = molecular target: T5, VcMTANA113P/V153I/R158G (Vc[…]); experiment: Isothermal titration calorimetry; assay type: binding; conditions: single site, 25°C
[13] = molecular target: T6, EcMTAN; experiment: Isothermal titration calorimetry; assay type: binding; conditions: 25°C; for ΔG: calculated from Ki*; for TΔS: from Gibbs free energy equation
In short: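 Copurified adenine stripped by dialysis against phosphate buffer with activated charcoal. 60–120 μM dimer in cell, dialysate as reference. Test compound in dialysate; solutions filtered and degassed. Titrated at 25°C. Isotherms fit to two independent sites; ΔH from integrated heat. ΔG = RT ln Ki*, using first-site […] from low-substrate luciferase-coupled assay. −TΔS from ΔG = ΔH − TΔS.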

[14] = molecular target: T1, VcMTAN (WT); experiment: Titration of [14C]MTDIA to MTAN; assay type: binding; conditions: MTAN dimer 27−85 μM
[15] = molecular target: T2, VcMTANA113P; experiment: Titration of [14C]MTDIA to MTAN; assay type: binding; conditions: MTAN dimer 27−33 μM
[16] = molecular target: T3, VcMTANV153I; experiment: Titration of [14C]MTDIA to MTAN; assay type: binding; conditions: MTAN dimer 27−33 μM
[17] = molecular target: T4, VcMTANA113P/V153I (VcMTANDOUBLE); experiment: Titration of [14C]MTDIA to MTAN; assay type: binding; conditions: MTAN dimer 27−33 μM
[18] = single site, 25°C, from Gibbs free energy equation

Q: Which results are given for 5′-methylthioadenosine [MTA]?
A: kcat [1]: 0.18 ± 0.01 s⁻¹; Km ([1]; first-catalytic site filling): 0.061 ± 0.006 µM; kcat [2]: 0.17 ± 0.01 s⁻¹; Km ([2]; first-catalytic site filling): 0.262 ± 0.029 µM; kcat [3]: (7.9 ± 4) × 10^−3 s^−1; Km ([3]; first-catalytic site filling): 0.43 ± 0.047 µM; kcat [4]: (7.4 ± 3) × 10^−2 s^−1; Km ([4]; first-catalytic site filling): 0.202 ± 0.023 µM; kcat [5]: 0.11 ± 0.01 s⁻¹; Km ([5]; first-catalytic site filling): 0.536 ± 0.122 µM; kcat [6]: 0.32 ± 0.01 s⁻¹; Km ([6]; first-catalytic site filling): 0.139 ± 0.018 µM

Q: With `Nc1nc(=O)c2c([nH]1)NCC(CNc1ccc(C(=O)N[C@@H](CCC(=O)O)C(=O)O)cc1)=N2` [DHF, 7,8-dihydrofolate] as the molecule, how does the “KM(DHF) increase” value [7] read?
A: 20 fold

Q: With `CSC[C@H]1CN(Cc2c[nH]c3c(N)ncnc23)C[C@@H]1O` [MTDIA, 4′-deaza-1′-aza-2′-deoxy-1′-(9-[^14C]methylene)-Immucillin-A] as the molecule, how does the ΔH ([8]; first site) read?
A: -6.0 ± 0.2 kcal/mol

Q: What about the ΔG ([8]; first site) of the same molecule?
A: -15.8 ± 0.1 kcal/mol

Q: What about the TΔS ([8]; first site) of the same molecule?
A: -9.8 ± 0.2 kcal/mol

Q: What about the ΔH ([8]; second site) of the same molecule?
A: -2.6 ± 0.3 kcal/mol

Q: What about the ΔG ([8]; second site) of the same molecule?
A: -14.3 ± 0.2 kcal/mol

Q: And the TΔS ([8]; second site)?
A: -11.7 ± 0.4 kcal/mol

Q: What about the “enthalpy of MTDIA binding less favorable than parent VcMTAN” value ([9]; VcMTANA113P vs VcMTAN) of the same molecule?
A: 3 kcal/mol

Q: And the ΔH ([9]; first site)?
A: -2.9 ± 0.1 kcal/mol

Q: And the ΔG ([9]; first site)?
A: -13.9 ± 0.1 kcal/mol

Q: What about the TΔS ([9]; first site) of the same molecule?
A: -11.0 ± 0.1 kcal/mol

Q: What about the ΔH ([9]; second site) of the same molecule?
A: -1.8 ± 0.2 kcal/mol

Q: And the ΔG ([9]; second site)?
A: -13.5 ± 0.8 kcal/mol

Q: And the TΔS ([9]; second site)?
A: -11.7 ± 0.8 kcal/mol

Q: What about the “enthalpy of MTDIA binding more favorable than that of VcMTANA113P” value ([10]; VcMTANV153I vs VcMTANA113P) of the same molecule?
A: -2.0 kcal/mol

Q: What about the ΔH ([10]; single site, 25°C) of the same molecule?
A: -4.9 ± 0.1 kcal/mol

Q: What about the TΔS [10, 18] of the same molecule?
A: -5.7 ± 0.2 kcal/mol

Q: And the “enthalpy of MTDIA binding more favorable than that of VcMTANA113P” value ([11]; VcMTANDOUBLE vs VcMTANA113P)?
A: -1.0 kcal/mol

Q: What about the ΔH ([11]; single site, 25°C) of the same molecule?
A: -3.9 ± 0.1 kcal/mol

Q: And the ΔG ([11]; single site, 25°C, calculated from Ki*)?
A: -15.7 ± 0.1 kcal/mol

Q: And the TΔS [11, 18]?
A: -11.8 ± 0.1 kcal/mol

Q: What about the ΔH [12] of the same molecule?
A: -4.8 ± 0.2 kcal/mol

Q: What about the ΔG ([12]; calculated from Ki*) of the same molecule?
A: -13.3 ± 0.1 kcal/mol

Q: What about the TΔS ([12]; from Gibbs free energy equation) of the same molecule?
A: -8.5 ± 0.2 kcal/mol

Q: And the ΔH ([13]; first site)?
A: -18.9 ± 0.2 kcal/mol

Q: And the ΔG ([13]; first site)?
A: -17.4 ± 0.9 kcal/mol

Q: And the TΔS ([13]; first site)?
A: 1.5 ± 0.9 kcal/mol

Q: What about the ΔH ([13]; second site) of the same molecule?
A: -16.8 ± 0.2 kcal/mol

Q: And the ΔG ([13]; second site)?
A: -10.2 ± 0.1 kcal/mol

Q: And the TΔS ([13]; second site)?
A: 6.6 ± 0.2 kcal/mol

Q: And the “binding of MTDIA* on titration to one or two catalytic sites per dimer” value (“binding of MTDIA* on titration … per dimer” below) [14]?
A: complete binding at the first site and near-stoichiometric binding at the second site

Q: And the “binding of MTDIA* on titration … per dimer” value [15]?
A: complete binding at the first site and near-stoichiometric binding at the second site

Q: And the “binding of MTDIA* on titration … per dimer” value [16]?
A: left more MTDIA* unbound as both the first and second sites were titrated

Q: What about the “binding of MTDIA* on titration … per dimer” value [17] of the same molecule?
A: left more MTDIA* unbound as both the first and second sites were titrated

Q: With `CN(Cc1cnc2nc(N)nc(N)c2n1)c1ccc(C(=O)N[C@@H](CCC(=O)O)C(=O)O)cc1` [methotrexate] as the molecule, how does the methotrexate affinity decrease [7] read?
A: 176 fold
